Assay results as given in ChEMBL document CHEMBL1148105, “Bioactive metabolites from a marine-derived strain of the fungus Emericella variecolor” (2002).
Activity calls are given as the source filed them. The calls are words filed in the database; no cut-off is given here.

Assays:
DU-145 = assay: Growth inhibition of human DU145 cells; format: functional
Outline: (§1)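 Tested in the NCI 60-cell-line screen using the standard NCI protocol, with concentrations up to 10^-4 M. Growth inhibition is reported as GI50 (M), taken from the NCI mean graphs.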

MCF7 = assay: Growth inhibition of human MCF7 cells; format: functional; outline: as §1
[1] = Growth inhibition of human Hs 578T cells; format: functional; outline: as §1
MDA-MB-435 = assay: Growth inhibition of human MDA-MB-435 cells; format: functional; outline: as §1
BT-549 = assay: Growth inhibition of human BT549 cells; format: functional; outline: as §1
T47D = assay: Growth inhibition of human T47D cells; format: functional
Outline: (§2)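 Run in the NCI 60-cell-line screen under the standard NCI protocol. Cells were tested at concentrations up to 10^-4 M. Potency was expressed as GI50 (M), taken from the NCI mean-graph data.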

Enterococcus faecalis = assay: Antimicrobial activity against Enterococcus faecalis at 100 ug/ml; format: functional, organism-based
Bacillus subtilis = assay: Antimicrobial activity against Bacillus subtilis at 100 ug/ml; format: functional, organism-based
Staphylococcus aureus = assay: Antimicrobial activity against Staphylococcus aureus at 100 ug/ml; format: functional, organism-based
Salmonella typhimurium = assay: Antimicrobial activity against Salmonella Typhimurium at 100 ug/ml; format: functional, organism-based; conditions: Salmonella enterica subsp. enterica serovar Typhimurium
Candida albicans = assay: Antimicrobial activity against Candida albicans at 100 ug/ml; format: functional, organism-based
HL-60(TB) = assay: Growth inhibition of human HL-60(TB) cells; format: functional
Outline: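 Run in the NCI 60-cell line panel using the standard NCI protocol. The value is reported as GI50 in molar units, with 10^-4 M the top concentration examined.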

K562 = assay: Growth inhibition of human K562 cells; format: functional; outline: as §1
[2] = Growth inhibition of human RPMI8266 cells; format: functional; outline: as §2
SR = assay: Growth inhibition of human SR cells; format: functional; outline: as §2
A549 = assay: Growth inhibition of human A549 cells; format: functional
EKVX = assay: Growth inhibition of human EKVX cells; format: functional; outline: as §1
HOP-92 = assay: Growth inhibition of human HOP92 cells; format: functional; outline: as §1
NCI-H226 = assay: Growth inhibition of human NCI-H226 cells; format: functional; outline: as §1
NCI-H23 = assay: Growth inhibition of human NCI-H23 cells; format: functional; outline: as §1
NCI-H322M = assay: Growth inhibition of human NCI-H322M cells; format: functional; outline: as §1
NCI-H460 = assay: Growth inhibition of human NCI-H460 cells; format: functional; outline: as §1
COLO 205 = assay: Growth inhibition of human COLO205 cells; format: functional; outline: as §1
HCT-15 = assay: Growth inhibition of human HCT15 cells; format: functional; outline: as §1
KM12 = assay: Growth inhibition of human KM12 cells; format: functional; outline: as §1
SF-268 = assay: Growth inhibition of human SF268 cells; format: functional; outline: as §2
SF-295 = assay: Growth inhibition of human SF295 cells; format: functional; outline: as §2
SNB-19 = assay: Growth inhibition of human SNB19 cells; format: functional; outline: as §2
SNB-75 = assay: Growth inhibition of human SNB75 cells; format: functional; outline: as §2
U-251 = assay: Growth inhibition of human U251 cells; format: functional; outline: as §2
Malme-3M = assay: Growth inhibition of human MALME-3M cells; format: functional; outline: as §1
SK-MEL-2 = assay: Growth inhibition of human SK-MEL-2 cells; format: functional; outline: as §2
SK-MEL-28 = assay: Growth inhibition of human SK-MEL-28 cells; format: functional; outline: as §2
UACC-257 = assay: Growth inhibition of human UACC257 cells; format: functional; outline: as §2
UACC-62 = assay: Growth inhibition of human UACC62 cells; format: functional; outline: as §2
IGROV-1 = assay: Growth inhibition of human IGROV1 cells; format: functional; outline: as §1
OVCAR-3 = assay: Growth inhibition of human OVCAR-3 cells; format: functional; outline: as §1
OVCAR-4 = assay: Growth inhibition of human OVCAR4 cells; format: functional; outline: as §1
OVCAR-5 = assay: Growth inhibition of human OVCAR5 cells; format: functional; outline: as §1
OVCAR-8 = assay: Growth inhibition of human OVCAR8 cells; format: functional; outline: as §1
A498 = assay: Growth inhibition of human A498 cells; format: functional; outline: as §1
TK-10 = assay: Growth inhibition of human TK10 cells; format: functional; outline: as §2
[3] = read-out: pLC50 (the source's name) (converted)

COc1cccc(/C=C/[C@H]2O[C@@H](C)[C@H](O)[C@@H]2O)c1CO [VARITRIOL]
GI50 (DU-145): 1100 nM
CC50 (DU-145; [3]): > 100 µM
TGI (DU-145; read-out: pTGI (converted)): 2400 nM
GI50 (MCF7): > 100 µM
CC50 (MCF7; [3]): > 100 µM
TGI (MCF7; read-out: pTGI): > 100 µM
GI50 [1]: > 100 µM
CC50 [1, 3]: > 100 µM
TGI ([1]; read-out: pTGI): > 100 µM
GI50 (MDA-MB-435): > 100 µM
CC50 (MDA-MB-435; [3]): > 100 µM
TGI (MDA-MB-435; read-out: pTGI): > 100 µM
GI50 (BT-549): > 100 µM
CC50 (BT-549; [3]): > 100 µM
TGI (BT-549; read-out: pTGI): > 100 µM
GI50 (T47D): 209 nM
CC50 (T47D; [3]): > 100 µM
TGI (T47D; read-out: pTGI (converted)): 1050 nM
Activity (Enterococcus faecalis): inactive
Activity (Bacillus subtilis): inactive
Activity (Staphylococcus aureus): inactive
Activity (Salmonella typhimurium): inactive
Activity (Candida albicans): inactive
GI50 (HL-60(TB)): 25.1 µM
CC50 (HL-60(TB); [3]): > 100 µM
TGI (HL-60(TB); read-out: pTGI): > 100 µM
GI50 (K562): > 100 µM
CC50 (K562; [3]): > 100 µM
TGI (K562; read-out: pTGI): > 100 µM
GI50 [2]: > 100 µM
CC50 [2, 3]: > 100 µM
TGI ([2]; read-out: pTGI): > 100 µM
GI50 (SR): > 100 µM
CC50 (SR; [3]): > 100 µM
TGI (SR; read-out: pTGI): > 100 µM
GI50 (A549): > 100 µM
CC50 (A549; [3]): > 100 µM
TGI (A549; read-out: pTGI): > 100 µM
GI50 (EKVX): > 100 µM
CC50 (EKVX; [3]): > 100 µM
TGI (EKVX; read-out: pTGI): > 100 µM
GI50 (HOP-92): > 100 µM
CC50 (HOP-92; [3]): > 100 µM
TGI (HOP-92; read-out: pTGI): > 100 µM
GI50 (NCI-H226): > 100 µM
CC50 (NCI-H226; [3]): > 100 µM
TGI (NCI-H226; read-out: pTGI): > 100 µM
GI50 (NCI-H23): > 100 µM
CC50 (NCI-H23; [3]): > 100 µM
TGI (NCI-H23; read-out: pTGI): > 100 µM
GI50 (NCI-H322M): > 100 µM
CC50 (NCI-H322M; [3]): > 100 µM
TGI (NCI-H322M; read-out: pTGI): > 100 µM
GI50 (NCI-H460): > 100 µM
CC50 (NCI-H460; [3]): > 100 µM
TGI (NCI-H460; read-out: pTGI): > 100 µM
GI50 (COLO 205): 95.5 µM
CC50 (COLO 205; [3]): > 100 µM
TGI (COLO 205; read-out: pTGI): > 100 µM
GI50 (HCT-15): > 100 µM
CC50 (HCT-15; [3]): > 100 µM
TGI (HCT-15; read-out: pTGI): > 100 µM
GI50 (KM12): > 100 µM
CC50 (KM12; [3]): > 100 µM
TGI (KM12; read-out: pTGI): > 100 µM
GI50 (SF-268): > 100 µM
CC50 (SF-268; [3]): > 100 µM
TGI (SF-268; read-out: pTGI): > 100 µM
GI50 (SF-295): > 100 µM
CC50 (SF-295; [3]): > 100 µM
TGI (SF-295; read-out: pTGI): > 100 µM
GI50 (SNB-19): 91.2 µM
CC50 (SNB-19; [3]): > 100 µM
TGI (SNB-19; read-out: pTGI): > 100 µM
GI50 (SNB-75): 245 nM
CC50 (SNB-75; [3]): > 100 µM
TGI (SNB-75; read-out: pTGI (converted)): 1020 nM
GI50 (U-251): > 100 µM
CC50 (U-251; [3]): > 100 µM
TGI (U-251; read-out: pTGI): > 100 µM
GI50 (Malme-3M): > 100 µM
CC50 (Malme-3M; [3]): > 100 µM
TGI (Malme-3M; read-out: pTGI): > 100 µM
GI50 (SK-MEL-2): > 100 µM
CC50 (SK-MEL-2; [3]): > 100 µM
TGI (SK-MEL-2; read-out: pTGI): > 100 µM
GI50 (SK-MEL-28): > 100 µM
CC50 (SK-MEL-28; [3]): > 100 µM
TGI (SK-MEL-28; read-out: pTGI): > 100 µM
GI50 (UACC-257): > 100 µM
CC50 (UACC-257; [3]): > 100 µM
TGI (UACC-257; read-out: pTGI): > 100 µM
GI50 (UACC-62): > 100 µM
CC50 (UACC-62; [3]): > 100 µM
TGI (UACC-62; read-out: pTGI): > 100 µM
GI50 (IGROV-1): > 100 µM
CC50 (IGROV-1; [3]): > 100 µM
TGI (IGROV-1; read-out: pTGI): > 100 µM
GI50 (OVCAR-3): > 100 µM
CC50 (OVCAR-3; [3]): > 100 µM
TGI (OVCAR-3; read-out: pTGI): > 100 µM
GI50 (OVCAR-4): > 100 µM
CC50 (OVCAR-4; [3]): > 100 µM
TGI (OVCAR-4; read-out: pTGI): > 100 µM
GI50 (OVCAR-5): 67.6 µM
CC50 (OVCAR-5; [3]): > 100 µM
TGI (OVCAR-5; read-out: pTGI): > 100 µM
GI50 (OVCAR-8): > 100 µM
CC50 (OVCAR-8; [3]): > 100 µM
TGI (OVCAR-8; read-out: pTGI): > 100 µM
GI50 (A498): > 100 µM
CC50 (A498; [3]): > 100 µM
TGI (A498; read-out: pTGI): > 100 µM
GI50 (TK-10): > 100 µM
CC50 (TK-10; [3]): > 100 µM
TGI (TK-10; read-out: pTGI): > 100 µM
